Screening results: PubChem, several laboratories
Rows were chosen to be rich in hits. Some 2.5% of all compounds tested hit in one or more screens of this group.
SUMO1-SIM PPI: alters human SUMO1 binding to SIM partners. P63165. SUMO1 binding to a labelled peptide, TR-FRET, 1 h. inhibition, % at 20 µM. 360,000 tested, 0.33% active. AID 602429; in the data active means inhibition above about 37%
Target sequence (P63165 whole entry, looked up): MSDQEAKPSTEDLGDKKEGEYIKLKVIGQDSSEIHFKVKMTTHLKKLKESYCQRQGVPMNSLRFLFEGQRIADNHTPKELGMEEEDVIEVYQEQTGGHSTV
DNMT1 inh: blocks human DNA methyltransferase DNMT1; inhibition (reported as % activation of signal), % at 10 µM; 360,000 tested, 0.83% active; DNMT1 molecular beacon, Hinp1I cleavage, fluorescence; in the data active means inhibition above about 50%
Pemphigus Ab inh: blocks pemphigus antibody binding to human desmoglein-3; P32926; DSG3-coupled beads, scFv-anti-DSG3-GFP binding, flow cytometry; stronger effect = lower value; binding (percent of control), % at 10 µM; 310,000 tested, 0.48% active; AID 588358;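 active means binding more than 3 SD below its plate's average and above zero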;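 further: hits lower antibody fragment binding to DSG3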
UHRF1 MBD2 ctr: UHRF1 methyl-DNA binding inhibition. inhibition, % at 4.4 µM. UHRF1 binding to methylated oligo, TR-FRET. AID 687016. 370,000 tested, 0.75% active; in the data active means inhibition above about 21%;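 further: UHRF1 SRA domain binding a hemimethylated CpG hairpin DNA probe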
MBD2 inh: inhibitors of human MBD2 binding to methylated oligonucleotide | Q9UBB5 | TR-FRET | inhibition, % at 4.4 µM | 370,000 tested, 0.31% active | AID 686964; in the data active means inhibition above about 13%
Target sequence (Q9UBB5 whole entry, looked up): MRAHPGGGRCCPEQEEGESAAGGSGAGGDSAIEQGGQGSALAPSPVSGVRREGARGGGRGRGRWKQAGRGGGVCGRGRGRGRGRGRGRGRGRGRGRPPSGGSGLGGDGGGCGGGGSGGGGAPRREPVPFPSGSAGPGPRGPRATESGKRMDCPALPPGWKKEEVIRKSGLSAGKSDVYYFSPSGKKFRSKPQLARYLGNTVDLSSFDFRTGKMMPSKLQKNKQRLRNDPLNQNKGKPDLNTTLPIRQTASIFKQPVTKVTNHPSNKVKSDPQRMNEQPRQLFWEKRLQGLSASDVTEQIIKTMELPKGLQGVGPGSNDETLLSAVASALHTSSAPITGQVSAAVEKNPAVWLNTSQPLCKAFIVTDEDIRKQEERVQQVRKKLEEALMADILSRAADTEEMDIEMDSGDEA
HCV NS3 hel inh: inhibitors of Hepatitis C virus NS3 helicase | NS3 helicase DNA unwinding, Cy5 molecular beacon fluorescence | inhibition, % at 10.9 µM | 290,000 tested, 0.56% active | AID 1800;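 active means inhibition above the mean of all tested compounds plus 3 SD, set per campaign, cut at about 35% in these data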
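System: HCV NS3 helicase fragment; control set: DMSO and thioflavine S; technique: Cy5 fluorescence at 0 and 60 min, beacon hairpin quenching; reagent: beacon DNA duplex substrate plus ATP; replicates: singlicate; schedule: 1 h reaction at 25 °C, ATP-initiated; medium: MOPS buffer pH 6.5 with MgCl2, DTT, Tween20, BSA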
Large screens that a line does not name were inactive.

COc1ccc(C2(C)NC(=O)N(CC(=O)Nc3ccc4[nH]c(=O)[nH]c4c3)C2=O)cc1 (stereo not given)	none (no result: HCV NS3 hel inh)
Clc1ccc(SCCCCN2CCOCC2)cc1	none
CC1(C)C[C@H]2C3=CCC4[C@@]5(C)CC[C@H](O)C(C)(C)C5CC[C@@]4(C)[C@]3(C)[C@@H](O)[C@@H](O)[C@@]2(CO)[C@@H](O)[C@@H]1O (stereo not given in full)	none (no result: HCV NS3 hel inh)
O=C(N/N=C/c1sc(N2CCOCC2)nc1-c1ccccc1)c1cccc(S(=O)(=O)N2CCCC2)c1	none
COCCCn1c(C(=O)N2CCOCC2)cc2c(=O)n3cccc(C)c3nc21	none
CCC(C)NC(=O)Cc1ccc(-c2ccccc2)cc1 (stereo not given)	none
Cc1ccc(C(=O)NC2CCS(=O)(=O)C2)cc1S(=O)(=O)N1CCCCCC1 (stereo not given)	UHRF1 MBD2 ctr 23
COc1ccc(NC(=O)c2oc3ccccc3c2NC(=O)c2ccc(OC)c(OC)c2)c(OC)c1	Pemphigus Ab inh 7.3 (no result: HCV NS3 hel inh)
COC(=O)c1ccc2nc(C3CCCCC3)c(CC(C)(C)C)n2c1	UHRF1 MBD2 ctr 21 (no result: Pemphigus Ab inh, HCV NS3 hel inh)
COc1ccc(NC(=O)c2ccc(CNc3c(N4CCCC4)c(=O)c3=O)cc2)cc1Cl	SUMO1-SIM PPI 58.3
NS(=O)(=O)c1ccc(NC(=O)COc2ccc(C(=O)c3ccc(F)cc3)cc2)cc1	Pemphigus Ab inh 54
CCOC(=O)c1sc(NC(=O)CSc2n[nH]c(-c3ccncc3)n2)c(C#N)c1C	none (no result: Pemphigus Ab inh)
CC(C)c1ccc(S(=O)(=O)N2CCN(CCC(=O)Nc3ccc(N(C)C)cc3)CC2)cc1	UHRF1 MBD2 ctr 23, MBD2 inh 15 (no result: Pemphigus Ab inh)
Cc1ccc(-c2nc3c4ccccc4ccn3c2Cc2cccc(F)c2)cc1	none (no result: SUMO1-SIM PPI, DNMT1 inh, Pemphigus Ab inh, HCV NS3 hel inh)
O=C(NN=C1CCN(Cc2ccccc2)CC1)C(O)c1ccccc1 (stereo not given)	UHRF1 MBD2 ctr 49 (no result: Pemphigus Ab inh)
COC1=CC(=O)c2nc(Cl)ccc2C1=O	SUMO1-SIM PPI 45, DNMT1 inh 85 (no result: Pemphigus Ab inh, HCV NS3 hel inh)
N/C(Cc1ccc(Cl)cc1Cl)=N\OC(=O)Cc1cccs1	UHRF1 MBD2 ctr 58
Cc1ccc(-n2c(N)c(C(=O)Nc3c(C)n(C)n(-c4ccccc4)c3=O)c3nc4ccccc4nc32)cc1C	HCV NS3 hel inh 72 (no result: SUMO1-SIM PPI, DNMT1 inh, Pemphigus Ab inh, UHRF1 MBD2 ctr, MBD2 inh)
COc1ccc(NC(=O)Cc2cccs2)c(OC)c1	none
CCCc1nc2ccc(Cl)cn2c1Cc1ccc(C)cc1	UHRF1 MBD2 ctr 21 (no result: Pemphigus Ab inh, HCV NS3 hel inh)
Cc1ccc(Cc2c(-c3ccc(C)cc3)nc3ccc(Br)cn23)cc1	UHRF1 MBD2 ctr 22 (no result: HCV NS3 hel inh)
O=C1CCCC/C1=C\Nc1ccc(O)cc1	none
CCCCNC(=S)Nc1ccccc1Cc1ccccc1	Pemphigus Ab inh 96
O=C(Cc1cccs1)NNC(=O)c1ccccc1Cl	none (no result: Pemphigus Ab inh, HCV NS3 hel inh)
CC(=NCCc1ccccc1)C1=C(O)CCC1=O	UHRF1 MBD2 ctr 45
Cc1ccc(S(=O)(=O)NCCS(=O)(=O)N2CCN(c3ccc(F)cc3)CC2)cc1	none (no result: HCV NS3 hel inh)
Cc1ccc2c(c1)COc1c3ccc(C(=O)O)cc3nn1-2	none
COC(=O)c1ccc(C(=O)Nc2ccc(N)cc2N)cc1	SUMO1-SIM PPI 47
Nc1cc2nsnc2cc1Br	SUMO1-SIM PPI 80, DNMT1 inh 111
COc1cc(/C=N/Nc2nc(C)cc(=O)[nH]2)cc(OC)c1O	none
CCCCN1CC(C(=O)NCc2ccc(C)cc2)CC1=O (stereo not given)	none
CCCC(c1nnnn1CS(=O)(=O)c1ccc(C)cc1)N1CCN(c2ccc(F)cc2)CC1 (stereo not given)	none
O=c1c2c([N+](=O)[O-])cc([N+](=O)[O-])cc2sn1-c1ccc(Br)cc1	Pemphigus Ab inh -121 (no result: UHRF1 MBD2 ctr, MBD2 inh)
S=C(NCc1ccccc1)NC1CCSc2ccccc21 (stereo not given)	UHRF1 MBD2 ctr 24
CC(=O)N1CCOc2cc(S(=O)(=O)NC(C)c3ccccc3)c(Cl)cc21 (stereo not given)	UHRF1 MBD2 ctr 29.5
O=C(Cn1cc(COc2ccc3ccc(=O)oc3c2)nn1)c1ccc(O)cc1	none (no result: HCV NS3 hel inh)
NNC(=O)c1ccc(CN2C(=O)c3cccc4cccc2c34)cc1	none
Cc1ccc(OCCN2CCOCC2)cc1C	none
CCCC(=O)NCc1ccc2c(c1)cc(C)n2C	none (no result: Pemphigus Ab inh)
CCCCc1c(-c2ccccc2OC)ncn1Cc1ccc(C(C)(C)C)cc1	UHRF1 MBD2 ctr 27.6 (no result: SUMO1-SIM PPI, DNMT1 inh, Pemphigus Ab inh, HCV NS3 hel inh)
CC1=NN2C(=N)/C(=C\c3cc(C)n(Cc4ccccc4)c3C)C(=O)N=C2S1	none
COc1ccccc1N1CCN(C(c2cc3cc(C)ccc3[nH]c2=O)c2nnnn2C2CCCC2)CC1 (stereo not given)	SUMO1-SIM PPI 45
COCCCNC(=S)NCCCNc1nc2cc3c(cc2cc1C#N)OCO3	none
CCOC(=O)C1CCN(C(=O)Nc2ccc3c(c2)nc(C)n3C)CC1	none
CCC(Cc1ccccc1)NC(=O)C1CCN(c2nn3c(=O)cc(C)nc3s2)CC1 (stereo not given)	none
COc1cccc(C2/C(=C(/O)c3ccc(C)cc3)C(=O)C(=O)N2Cc2ccco2)c1 (stereo not given)	UHRF1 MBD2 ctr 29
CCOC(=O)N1CCC(NC(=O)c2ccc3snnc3c2)CC1	none
O=C(O)c1cc(-c2ccc(/C=C3\NC(=O)N(c4ccccc4)C3=O)o2)ccc1Cl	DNMT1 inh 56.9
COc1cccc(NC(=S)NCc2ccc3c(c2)cc(C)n3C)c1	none
COc1cccc(CC(NC(C)=O)C(=O)NC2CCN(c3c(Cc4ccccc4)c(C)nc4ncnn34)CC2)c1 (stereo not given)	UHRF1 MBD2 ctr 26
O=C(c1cc(COc2ccc(F)cc2Cl)on1)N(CCO)Cc1cccs1	none
O=C(N/N=C\c1ccc(F)cc1)c1ccc(F)cc1	none
O=C(CCCCn1c(=O)c2ccccc2n(Cc2ccc(F)cc2Cl)c1=O)NCc1ccco1	none
Cc1ccc2nc(Cl)c(/C=N/NC(=O)[C@H]3C[C@@H]3c3ccccc3)cc2c1	SUMO1-SIM PPI 40
CCCN(C(=O)c1ccc([N+](=O)[O-])c(C)c1)c1c(N)n(Cc2ccccc2)c(=O)[nH]c1=O	none (no result: Pemphigus Ab inh, HCV NS3 hel inh)
CCCS(=O)(=O)Nc1c(C(=O)OC)[nH]c2ccccc12	UHRF1 MBD2 ctr 22
Cc1ccc(C2(C)NC(=O)N(CC(=O)Nc3ccc4[nH]c(=O)[nH]c4c3)C2=O)cc1 (stereo not given)	SUMO1-SIM PPI 71.7
COc1ccccc1-c1nnc(SCC(=O)NCc2c(C)c(Cl)cc(C(C)C)c2O)o1	UHRF1 MBD2 ctr 43
Cc1ccc(Cc2c(-c3ccc(Cl)cc3)nc3ccc(Br)cn23)cc1	UHRF1 MBD2 ctr 21 (no result: HCV NS3 hel inh)
Cc1cc(S(=O)(=O)N2CCCOC2CNC(=O)C(=O)NCc2ccco2)ccc1F (stereo not given)	UHRF1 MBD2 ctr 56
COCCN1C=C(C(=O)OC)C(c2ccccc2C(F)(F)F)C(C(=O)OC)=C1	none
COc1cccc2c1C(=O)C=C(C)C2=O	none
Clc1ccc2nc(CN3CCCCC3)cn2c1	UHRF1 MBD2 ctr 26.6
CCCCN1C=C(C(=O)OC)C(c2ccccc2C(F)(F)F)C(C(=O)OC)=C1	Pemphigus Ab inh -28.3
CSc1nc(C)c2c(n1)N(c1ccc(C(C)C)cc1)CC2	SUMO1-SIM PPI 56
